Experiments:
[1] = molecular target: T1, Aldo-keto reductase family 1 member B1 (Homo sapiens, UniProt P15121); test: In vitro inhibition of recombinant human aldose reductase (ALR2)
In short: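 Recombinant human ALR2 expressed in baculovirus-infected Sf9 cells, purified by dye-affinity chromatography. Assay at 37 °C: 100 mM sodium phosphate pH 6.2, 400 mM ammonium sulfate, 5 mU/mL enzyme, 0.1 mM NADPH. DMSO-dissolved compound preincubated 5 min, then 10 mM glyceraldehyde added; A340 decrease followed 6 min.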

[2] = molecular target: T1, Aldo-keto reductase family 1 member B1; test: (§1) In vitro inhibitory activity against recombinant human aldose reductase (ALR2) was determined
[3] = Inhibitory activity on sorbital accumulation in human retinal cells was determined; type: functional, cell-based
In short: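 ARPE-19 human retinal cells grown in MEM with 0.5% fetal calf serum plus 50 mM glucose. Compounds added in DMSO, then 16 h at 37 °C under 5% CO2. Cells lysed with 8% perchloric acid and neutralised with KOH. Sorbitol measured by colorimetric kit. IC50 taken as the concentration halving sorbitol accumulation; mean of three experiments.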

[4] = molecular target: T1, Aldo-keto reductase family 1 member B1; test: as §1; remark: listed apart in the source
In short: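 Recombinant hALR2 expressed in baculovirus-infected Sf9 cells, purified by affinity chromatography. Run at 37 °C in 100 mM sodium phosphate pH 6.2, 400 mM ammonium sulfate, 5 mU/mL enzyme, 0.1 mM NADPH. Compounds in DMSO preincubated 5 min. Started with 10 mM glyceraldehyde; A340 decrease read over 6 min.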

| Compound | inhibition [1] | IC50 [2] | IC50 [3] | other results |
| --- | --- | --- | --- | --- |
| COc1cc(Br)c(Br)cc1Oc1cc(Br)c(Br)cc1OC | 0% |  |  |  |
| Oc1c(Br)cc(Oc2cc(Br)c(Br)c(Br)c2O)c(O)c1Br |  | 4.4 µM | 8 µM |  |
| Oc1c(Oc2cc(Cl)c(Cl)c(Cl)c2O)cc(Cl)c(Cl)c1Cl |  | 3.2 µM | 0.24 µM |  |
| Oc1ccc(Br)cc1Oc1cc(Br)ccc1O | 32% |  |  |  |
| Oc1c(Oc2c(O)c(Br)c(Br)c(Br)c2Br)cc(Br)c(Br)c1Br |  | 5.5 µM | 7 µM |  |
| COc1c(Nc2cc(Br)c(Br)c(Br)c2OC)cc(Br)c(Br)c1Br | 0% |  |  |  |
| Oc1cc(Br)c(Br)cc1Oc1cc(Br)c(Br)cc1O | 46% |  |  |  |
| Oc1c(Nc2cc(Br)c(Br)c(Br)c2O)cc(Br)c(Br)c1Br | 18% |  |  |  |
| COc1ccc2c(C(=S)N(C)CC(=O)O)cccc2c1C(F)(F)F [TOLRESTAT] |  |  | 0.02 µM |  |
| COC(=O)COc1c(Br)cc(Br)cc1Oc1c(Br)c(Br)c(Br)c(Br)c1OCC(=O)OC | 0% |  |  |  |
| COc1cc(Br)c(Br)c(Br)c1Oc1cc(Br)cc(Br)c1OC | 0% |  |  |  |
| COc1c(Br)c(Br)c(Br)c(Br)c1Oc1cc(O)cc(Br)c1O | 0% |  |  |  |
| O=C(O)COc1c(Br)cc(Br)cc1Oc1c(Br)c(Br)c(Br)c(Br)c1OCC(=O)O |  | 25 µM |  |  |
| CC(=O)Oc1c(Br)cc(Br)cc1Oc1c(Br)c(Br)c(Br)c(Br)c1OC(C)=O | 0% |  |  |  |
| Oc1c(Br)cc(Br)cc1Oc1c(Br)cc(Br)c(Br)c1O | 25% |  |  |  |
| Oc1c(Oc2cc(Br)c(Br)c(Br)c2O)cc(Br)c(Br)c1Br |  | 5.7 µM | 1 µM |  |
| Oc1cc(Br)c(O)c(Oc2c(O)c(Br)c(Br)c(Br)c2Br)c1 | 38% |  |  |  |
| Nc1c(Oc2cc(Br)c(Br)c(Br)c2O)cc(Br)c(Br)c1Br |  | 8.9 µM | 6 µM |  |
| Oc1c(Br)cc(Br)cc1Oc1c(O)c(Br)c(Br)c(Br)c1Br |  |  | 3 µM | IC50 [4]: 6.4 µM |
| Oc1c(Oc2cc(Br)c(Br)c(Br)c2O)cc(F)c(Br)c1Br |  | 3.2 µM | 11 µM |  |
| COc1c(Br)cc(Br)cc1Oc1c(Br)c(Br)c(Br)c(Br)c1OC | 0% |  |  |  |
| Oc1cc(Br)c(Br)c(Br)c1Oc1cc(Br)cc(Br)c1O | 0% |  |  |  |
| O=C1NC(=O)[C@@]2(CCOc3ccc(F)cc32)N1 [SORBINIL] |  |  | 4 µM |  |
